Reference: ChEMBL document CHEMBL2390884, “Design, synthesis and antiproliferative activity studies of novel 1,2,3-triazole-dithiocarbamate-urea hybrids” (Eur J Med Chem, 2013)
Activity calls are given as the source filed them. The rule behind the calls is not given here.

Experiments:
MGC-803 [1] = test: Cell cycle arrest in human MGC803 cells assessed as accumulation at G0/G1 phase at 0.25 uM after 24 hrs by propidium iodide staining-based flow cytometry; assay type: functional
In short: (§1)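 Exponentially growing MGC-803 cells (5×10^5) treated at 0, 0.25, 0.5 or 1.0 µmol/L for 12 or 24 h; cells collected, fixed in ice-cold 70% ethanol, treated with buffer containing RNAse A and 0.1% Triton X-100, stained with PI; DNA content analysed by flow cytometry to give percentages of cells in G1, S and G2/M phases.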

MGC-803 [2] = test: Induction of apoptosis in human MGC803 cells at 0.25 to 1 uM after 12 hrs by AnnexinV-FITC/propidium iodide staining-based flow cytometry (reference value: 2.8 %); assay type: functional
MGC-803 [3] = test: Induction of apoptosis in human MGC803 cells assessed as nuclear shrinkage at 0.25 to 1 uM after 12 hrs by Hoechst 33258 staining-based fluorescence microscopy; assay type: functional, cell-based
In short: (§2)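 MGC-803 cells seeded at 8×10^3 cells/well, treated 12 h at 0, 0.25, 0.5 or 1.0 µmol/L; cells collected, fixed, stained 20 min with Hoechst 33258, washed with PBS; nuclear shrinkage, chromatin condensation, intense fluorescence and fragmentation scored by fluorescence microscopy.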

MGC-803 [4] = test: Cell cycle arrest in human MGC803 cells assessed as accumulation at S phase at 1 uM after 24 hrs by propidium iodide staining-based flow cytometry; assay type: functional; in short: as §1
MGC-803 [5] = test: Cell cycle arrest in human MGC803 cells assessed as accumulation at G2/M phase at 0.25 to 1 uM by propidium iodide staining-based flow cytometry; assay type: functional; details: TDE = time-dependent effect; in short: as §1
MGC-803 [6] = test: Induction of apoptosis in human MGC803 cells assessed as late apoptotic cells at 0.5 uM after 12 hrs by AnnexinV-FITC/propidium iodide staining-based flow cytometry (reference value: 3.0 %); assay type: functional
MCF7 = test: Cytotoxicity against human MCF7 cells after 72 hrs by MTT assay; assay type: functional, cell-based; details: MCF7, 72 h
MGC-803 [7] = test: Cell cycle arrest in human MGC803 cells assessed as accumulation at G2/M phase at 0.25 uM after 12 hrs by propidium iodide staining-based flow cytometry; assay type: functional; in short: as §1
MGC-803 [8] = test: Induction of apoptosis in human MGC803 cells assessed as necrotic cells at 0.25 uM after 12 hrs by AnnexinV-FITC/propidium iodide staining-based flow cytometry (reference value: 2.4 %); assay type: functional
MGC-803 [9] = test: Induction of apoptosis in human MGC803 cells assessed as necrotic cells at 1 uM after 12 hrs by AnnexinV-FITC/propidium iodide staining-based flow cytometry (reference value: 2.4 %); assay type: functional
MGC-803 [10] = test: Cell cycle arrest in human MGC803 cells assessed as accumulation at G0/G1 phase at 1 uM after 24 hrs by propidium iodide staining-based flow cytometry; assay type: functional; in short: as §1
MGC-803 [11] = test: Cell cycle arrest in human MGC803 cells assessed as reduction in G1 phase accumulation at 0.25 to 1 uM by propidium iodide staining-based flow cytometry; assay type: functional; details: TDE = time-dependent effect; in short: as §1
MGC-803 [12] = test: Induction of apoptosis in human MGC803 cells assessed as viable cells at 0.5 uM after 12 hrs by AnnexinV-FITC/propidium iodide staining-based flow cytometry (reference value: 91.9 %); assay type: functional; details: MGC-803, 12 h, read-out: Activity
MGC-803 [13] = test: Cell cycle arrest in human MGC803 cells assessed as accumulation at S phase at 1 uM after 12 hrs by propidium iodide staining-based flow cytometry; assay type: functional; in short: as §1
MGC-803 [14] = test: Cell cycle arrest in human MGC803 cells assessed as accumulation at G0/G1 phase at 1 uM after 12 hrs by propidium iodide staining-based flow cytometry; assay type: functional; in short: as §1
MGC-803 [15] = test: Cell cycle arrest in human MGC803 cells assessed as accumulation at G2/M phase at 0.5 uM after 12 hrs by propidium iodide staining-based flow cytometry; assay type: functional; in short: as §1
MGC-803 [16] = test: Cell cycle arrest in human MGC803 cells assessed as accumulation at G0/G1 phase at 0.5 uM after 12 hrs by propidium iodide staining-based flow cytometry; assay type: functional; in short: as §1
MGC-803 [17] = test: Cytotoxicity against human MGC803 cells after 72 hrs by MTT assay; assay type: functional, cell-based; details: MGC-803, 72 h
MGC-803 [18] = test: Cell cycle arrest in human MGC803 cells assessed as accumulation at G2/M phase at 0.25 uM after 24 hrs by propidium iodide staining-based flow cytometry; assay type: functional; in short: as §1
MGC-803 [19] = test: Cell cycle arrest in human MGC803 cells assessed as accumulation at G2/M phase at 0.5 uM after 24 hrs by propidium iodide staining-based flow cytometry; assay type: functional; in short: as §1
MGC-803 [20] = test: Induction of apoptosis in human MGC803 cells assessed as early apoptotic cells at 1 uM after 12 hrs by AnnexinV-FITC/propidium iodide staining-based flow cytometry (reference value: 2.8 %); assay type: functional
MGC-803 [21] = test: Cell cycle arrest in human MGC803 cells assessed as accumulation at S phase at 0.25 uM after 24 hrs by propidium iodide staining-based flow cytometry; assay type: functional; in short: as §1
MGC-803 [22] = test: Cell cycle arrest in human MGC803 cells assessed as accumulation at G2/M phase after 12 to 24 hrs by propidium iodide staining-based flow cytometry; assay type: functional; in short: as §1
MGC-803 [23] = test: Induction of apoptosis in human MGC803 cells assessed as viable cells at 0.25 uM after 12 hrs by AnnexinV-FITC/propidium iodide staining-based flow cytometry (reference value: 91.9 %); assay type: functional; details: MGC-803, 12 h, read-out: Activity
SMMC-7721 = test: Cytotoxicity against human SMMC7721 cells after 72 hrs by MTT assay; assay type: functional, cell-based; details: SMMC-7721, 72 h
MGC-803 [24] = test: Cell cycle arrest in human MGC803 cells assessed as accumulation at S phase at 0.25 uM after 12 hrs by propidium iodide staining-based flow cytometry; assay type: functional; in short: as §1
MGC-803 [25] = test: Cell cycle arrest in human MGC803 cells assessed as reduction in G1 phase accumulation after 12 to 24 hrs by propidium iodide staining-based flow cytometry; assay type: functional; in short: as §1
MGC-803 [26] = test: Induction of apoptosis in human MGC803 cells after 12 hrs by AnnexinV-FITC/propidium iodide staining-based flow cytometry; assay type: functional, cell-based
MGC-803 [27] = test: Induction of apoptosis in human MGC803 cells assessed as nuclear fragmentation at 0.25 to 1 uM after 12 hrs by Hoechst 33258 staining-based fluorescence microscopy; assay type: functional, cell-based; in short: as §2
[28] = Cytotoxicity against human EC9706 cells after 72 hrs by MTT assay; assay type: functional, cell-based; details: EC9706, 72 h
MGC-803 [29] = test: Cell cycle arrest in human MGC803 cells assessed as reduction in S phase accumulation at 0.25 to 1 uM by propidium iodide staining-based flow cytometry; assay type: functional; details: TDE = time-dependent effect; in short: as §1
MGC-803 [30] = test: Cell cycle arrest in human MGC803 cells assessed as accumulation at G2/M phase at 1 uM after 12 hrs by propidium iodide staining-based flow cytometry; assay type: functional; in short: as §1
MGC-803 [31] = test: Induction of apoptosis in human MGC803 cells assessed as early apoptotic cells at 0.5 uM after 12 hrs by AnnexinV-FITC/propidium iodide staining-based flow cytometry (reference value: 2.8 %); assay type: functional
MGC-803 [32] = test: Induction of apoptosis in human MGC803 cells assessed as necrotic cells at 0.5 uM after 12 hrs by AnnexinV-FITC/propidium iodide staining-based flow cytometry (reference value: 2.4 %); assay type: functional

Compound: CC(C)NC(=O)N1CCN(C(=S)SCc2cn(Cc3ccc(F)cc3)nn2)CC1
- Activity (MGC-803 [1]): 13.78%
- Activity (MGC-803 [2]): 31.4%
- Activity (MGC-803 [3]): Active
- Activity (MGC-803 [4]): 15.91%
- Activity (MGC-803 [5]): tde
- Activity (MGC-803 [6]): 1.8%
- IC50 (MCF7): 1.66 µM
- Activity (MGC-803 [7]): 20.84%
- Activity (MGC-803 [8]): 0.5%
- Activity (MGC-803 [9]): 1.2%
- Activity (MGC-803 [10]): 2.32%
- Activity (MGC-803 [11]): tde
- viability at 0.5 µM (MGC-803 [12]): 80.1%
- Activity (MGC-803 [13]): 12.65%
- Activity (MGC-803 [14]): 3.62%
- Activity (MGC-803 [15]): 46.86%
- Activity (MGC-803 [16]): 22.18%
- IC50 (MGC-803 [17]): 0.76 µM
- Activity (MGC-803 [18]): 58.94%
- Activity (MGC-803 [19]): 69.88%
- Activity (MGC-803 [20]): 31.4%
- Activity (MGC-803 [21]): 25.21%
- Activity (MGC-803 [22]): Dose-dependent effect
- viability at 0.25 µM (MGC-803 [23]): 88.1%
- IC50 (SMMC-7721): 5.97 µM
- Activity (MGC-803 [24]): 40.91%
- Activity (MGC-803 [25]): Dose-dependent effect
- Activity (MGC-803 [26]): Dose-dependent effect
- Activity (MGC-803 [27]): Active
- IC50 [28]: 12.2 µM
- Activity (MGC-803 [29]): tde
- Activity (MGC-803 [30]): 68.68%
- Activity (MGC-803 [31]): 17.2%
- Activity (MGC-803 [32]): 0.8%
